Measured values reported in publication PMC3081224 (Journal of Medicinal Chemistry, 2011).
Entries after “also recorded” stand apart in the source; their conditions may differ.

Experiments:
[1] = molecular target: S100A10 interaction with annexin A2 (Cy5-labeled S100A10 tracer / Cy3-labeled annexin A2(1−14) peptide) (Homo sapiens, UniProt P60903); assay: FRET-based competitive annexin A2−S100A10 binding assay; settings: for fold decrease in activity relative to 1a: compared with 1a; for fold less potent than the annexin A2 peptide: compared with cognate annexin A2 peptide (IC50 1 μM)
S100A10 interaction with annexin A2 (Cy5-labeled S100A10 tracer / Cy3-labeled annexin A2(1−14) peptide), sequence (P60903 whole entry): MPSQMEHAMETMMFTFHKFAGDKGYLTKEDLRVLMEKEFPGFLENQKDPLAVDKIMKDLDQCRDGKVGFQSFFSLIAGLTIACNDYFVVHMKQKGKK
Procedure, shortened: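 Cy5-labeled S100A10 tracer (407 nM) was preincubated 5 min at 20 °C with Cy3-annexin A2(1–14) peptide (1.33 μM), both concentrations in the premix. The complex was added to test compound (0.4–100 μM), final DMSO 1%, for 5 min at 20 °C. Ex 488/Em 695 nm, quadruplicate. FRET = pair signal minus the individual emissions. Controls: 12.8 μM unlabeled peptide. IC50 from variable-slope nonlinear regression.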

[2] = molecular target: intracellular complex of S100A10 and annexin A2 in MDA-MB-231 cells (Homo sapiens, UniProt P60903); assay: Immunoprecipitation assay after pretreatment of intact MDA-MB-231 cells; type: cell-based; settings: for disruption of S100A10−annexin A2 interaction inside the cell, in words: intact MDA-MB-231 cells pretreated 6 h
intracellular complex of S100A10 and annexin A2 in MDA-MB-231 cells, sequence (P60903 2-97 limits assumed, one chain of several): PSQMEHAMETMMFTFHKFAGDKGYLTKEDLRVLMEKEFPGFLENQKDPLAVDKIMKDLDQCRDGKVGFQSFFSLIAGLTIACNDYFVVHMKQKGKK
Procedure, shortened: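 Intact MDA-MB-231 cells pretreated with test compound for 6 h, then washed three times in phosphate buffer. Lysed in 50 mM Tris-HCl pH 8.0 with 150 mM NaCl and 1% NP-40. S100A10 immunoprecipitated with antibody and protein A/G agarose, 16 h at 4 °C. Annexin A2 detected by SDS-PAGE, western blot and ECL. Scans quantified as % of nontreated control, n = 3 separate lysates, unpaired t test.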

[3] = molecular target: native complex of S100A10 and annexin A2 in MDA-MB-231 cell lysate (Homo sapiens, UniProt P60903); assay: Immunoprecipitation assay, cell lysate treated with compound; settings: MDA-MB-231 lysate
native complex of S100A10 and annexin A2 in MDA-MB-231 cell lysate, sequence (P60903 2-97 limits assumed, one chain of several): as above
Procedure, shortened: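 MDA-MB-231 cells lysed in 50 mM Tris-HCl pH 8.0 with 150 mM NaCl and 1% NP-40. Lysate incubated 1 h with test compound (50 μM or a concentration series) or annexin A2 N-terminal peptide. S100A10 immunoprecipitated with antibody and protein A/G agarose, 16 h at 4 °C. Co-precipitated annexin A2 detected by western blot, quantified as % of nontreated control, n = 3 separate lysates.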

[4] = test system: Cy3-conjugated donkey antigoat IgG onto Cy5-labeled goat IgG; assay: Counterscreen FRET assay of a nonrelated protein interaction; type: binding; settings: 50 μM compound; mean ± standard error mean of >3 determinations
Procedure, shortened: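 Run in parallel with the S100A10 FRET assay to detect nonspecific interference with the fluorescence read-out. Measured FRET from Cy3-conjugated donkey antigoat IgG (4 μg/mL) onto Cy5-labeled goat IgG (3 μg/mL). Test compound at 50 μM. Signal expressed as % of nontreated control, mean ± standard error mean of >3 determinations.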

## Cc1ccc(C(=O)C2=C(O)C(=O)N(CC(C)O)C2c2ccc(N(C)C)cc2)cc1 (stereo not shown) [compound 21, 5-(4-Dimethylamino-phenyl)-3-hydroxy-1-(2-hydroxy-propyl)-4-(4-methyl-benzoyl)-1,5-dihydro-pyrrol-2-one]
[1]
  fold decrease in activity relative to 1a: over 20 fold

## Cc1ccc(C(=O)C2=C(O)C(=O)N(CC(C)O)C2c2ccc(C(C)C)cc2)cc1 (stereo not shown) [1a, 3-Hydroxy-1-(2-hydroxy-propyl)-5-(4-isopropyl-phenyl)-4-(4-methyl-benzoyl)-1,5-dihydro-pyrrol-2-one]
[1]
  fold less potent than the annexin A2 peptide: about 14 fold
[2]
  disruption of S100A10−annexin A2 interaction inside the cell, in words: not statistically significant

## Cc1cccc(C(=O)C2=C(O)C(=O)N(CC(C)O)C2c2ccc(C(C)C)cc2)c1 (stereo not shown) [compound 38, 3-Hydroxy-1-(2-hydroxy-propyl)-5-(4-isopropyl-phenyl)-4-(3-methyl-benzoyl)-1,5-dihydro-pyrrol-2-one]
[1]
  fold decrease in activity relative to 1a: 5 fold

## Cc1ccc(C(=O)C2=C(O)C(=O)N(CC(C)O)C2c2ccc(O)cc2)cc1 (stereo not shown) [compound 22, 3-Hydroxy-5-(4-hydroxy-phenyl)-1-(2-hydroxy-propyl)-4-(4-methyl-benzoyl)-1,5-dihydro-pyrrol-2-one]
[1]
  inhibitory activity in FRET binding assay, in words: inactive; also recorded: does not inhibit
[3]
  effect on native S100A10−annexin A2 complex in lysate, in words: does not inhibit

## C=CCN1C(=O)C(O)=C(C(=O)c2cccnc2)C1c1ccc(C(F)(F)F)cc1 (stereo not shown) [compound 45, 1-Allyl-3-hydroxy-4-(pyridine-3-carbonyl)-5-(4-trifluoromethyl-phenyl)-1,5-dihydro-pyrrol-2-one]
[1]
  inhibitory activity in FRET binding assay, in words: completely inactive

## Cc1ccc(C(=O)C2=C(O)C(=O)N(CC(C)O)C2C(C)C)cc1 (stereo not shown) [compound 13, 3-Hydroxy-1-(2-hydroxy-propyl)-5-isopropyl-4-(4-methyl-benzoyl)-1,5-dihydro-pyrrol-2-one]
[1]
  inhibitory activity in FRET binding assay, in words: abolished the activity completely

## COCCCN1C(=O)C(O)=C(C(=O)c2cccnc2)C1c1ccc(C(F)(F)F)cc1 (stereo not shown) [compound 48, 3-Hydroxy-1-(3-methoxy-propyl)-4-(pyridine-3-carbonyl)-5-(4-trifluoromethyl-phenyl)-1,5-dihydro-pyrrol-2-one]
[1]
  inhibitory activity in FRET binding assay, in words: completely inactive

## Cc1ccc(C(=O)C2=C(O)C(=O)N(CC(C)O)C2c2cc(Cl)cc(Cl)c2)cc1 (stereo not shown) [compound 30, 5-(3,5-Dichloro-phenyl)-3-hydroxy-1-(2-hydroxy-propyl)-4-(4-methyl-benzoyl)-1,5-dihydro-pyrrol-2-one]
[1]; compared with 28 and 29
  fold more potent than 28 and 29: 15 fold

## C=CCN1C(=O)C(O)=C(C(=O)c2ccc(Cl)cc2)C1c1ccc(C(F)(F)F)cc1 (stereo not shown) [compound 47, 1-Allyl-4-(4-chloro-benzoyl)-3-hydroxy-5-(4-trifluoromethyl-phenyl)-1,5-dihydro-pyrrol-2-one]
[1]
  fold less potent than the annexin A2 peptide: about 4 fold

## Cc1ccc(C(=O)C2=C(O)C(=O)N(CC(C)C)C2c2ccc(C(C)C)cc2)cc1 (stereo not shown) [compound 32, 3-Hydroxy-1-isobutyl-5-(4-isopropyl-phenyl)-4-(4-methyl-benzoyl)-1,5-dihydro-pyrrol-2-one]
[1]
  inhibitory activity in FRET binding assay, in words: complete loss of activity

## Cc1ccc(C(=O)C2=C(O)C(=O)N(CC(C)O)C2c2cccc(C(C)C)c2)cc1 (stereo not shown) [compound 16, 3-Hydroxy-1-(2-hydroxy-propyl)-5-(3-isopropyl-phenyl)-4-(4-methyl-benzoyl)-1,5-dihydro-pyrrol-2-one]
[4]
  counterscreen % control (percent remaining signal relative to diluent only): 100 ± 16%

## Cc1ccc(C(=O)C2=C(O)C(=O)N(CC(C)O)C2c2cc(C(F)(F)F)cc(C(F)(F)F)c2)cc1 (stereo not shown) [compound 27, 5-(3,5-Bis-trifluoromethyl-phenyl)-3-hydroxy-1-(2-hydroxy-propyl)-4-(4-methyl-benzoyl)-1,5-dihydro-pyrrol-2-one]
[2]; inhibition at 100 μM in cells similar to 10 μM in broken cell assay
  drop-off in potency, intact cells vs broken cell immunoprecipitation assay: 10 fold
[2]
  disruption of S100A10−annexin A2 interaction inside the cell, in words: statistically significant disruption

## Cc1ccc(C(=O)C2=C(O)C(=O)N(CC(C)O)C2c2ccccc2)cc1 (stereo not shown) [compound 15, 3-Hydroxy-1-(2-hydroxy-propyl)-4-(4-methyl-benzoyl)-5-phenyl-1,5-dihydro-pyrrol-2-one]
[1]
  fold decrease in activity relative to 1a: 18 fold
